High-throughput results as filed in PubChem BioAssay.
Many of the other results were omitted from the sample, so hits are more common in it than they were.
XBP1 UPR activ = activators of adaptive XBP1 UPR arm, primary screen, cell-based, CHO-XBP1 luciferase reporter, luminescence, uHTS; IRE1-XBP1 UPR activation; percent of tunicamycin response, DMSO as zero; activation, % at 20 µM; 330,000 compounds, 0.33% hits;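 active = versus positive control, 20 µM dose yields 30% or more activation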;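 note: 100% = tunicamycin at 10 µg/mL and 0% = DMSO only wells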
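Material: IRE1-XBP1 luciferase reporter CHO line / Quantity: one thousand reporter cells per well / Buffer or medium: F12 with 10% serum / Compound: 20 µM single concentration, DMSO 1% / Times: 6 h treatment, 37 °C / Detection: Steady-Glo luciferase glow luminescence, 10 min after reagent addition / Benchmarks: tunicamycin high, DMSO low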
A1 inh = caspase 3/7 activation in MEF A1-2A-BIM cells, primary screen, A1 inhibitor project, cell-based, luminescence, HTS. 330,000 compounds, 0.066% hits. caspase activation, % (test concentration not listed). AID 2462, 2010. Caspase-Glo 3/7 luminescence, 3 h; percent of clofoctol response, vehicle zero;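 active = over half of replicate activation scores above 10%, or exactly half above 10 with the replicate mean above 10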
UPR CHOP act = activators of apoptotic CHOP UPR arm, primary screen, cell-based, CHO-CHOP luciferase reporter, luminescence, uHTS; UPR activation; percent of tunicamycin response over DMSO baseline; AID 449763, 2010; 330,000 compounds, 0.34% hits; activation, % at 10 µM;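 active = at 10 µM dose, activation of 40% or more, normalized to positive control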;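 note: 100% = tunicamycin at 10 µg/mL and 0% = DMSO alone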
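Material: CHO-CHOP cells, stable luciferase reporter of PERK-eIF2a-CHOP signalling; quantity: 500 reporter cells seeded per well; buffer or medium: F12 medium containing 10% fetal bovine serum; compound: one dose, 10 µM in 0.5% DMSO; incubation: 6 h compound treatment, 37 °C; measured by: Steady-Glo luciferase luminescence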
CHOP inh = inhibitors of CHOP promoter induction, primary screen, cell-based, unfolded protein response, luciferase reporter; 220,000 compounds, 3.8% hits; inhibition, % at 10 µM; CHO-K1 CHOP-promoter luciferase, tunicamycin-induced, 15-18 h;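 active = compounds that reduced the stress-induced luciferase reporter signal by more than about 70% of percent inhibition, limit read from the data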;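 note: 0% = tunicamycin plus vehicle and 100% = wells without tunicamycin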
CHOP inh conf = retest of CHOP induction inhibitors, confirmation, cell-based. shares compounds with CHOP inh. CHO-CHOP promoter luciferase reporter, tunicamycin-induced, luminescence. inhibition, % at 10 µM. 2,100 compounds, 45% hits;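 active = mean of three repeat readings of reporter signal inhibition above a set limit, cut at about 70% in these data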;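 note: 0% = tunicamycin plus vehicle and 100% = wells lacking tunicamycin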
UPR CHOP confirm = activators of apoptotic CHOP UPR arm, confirmation, cell-based, CHO-CHOP luciferase reporter, single concentration. CHO-CHOP cells, CHOP-luciferase reporter luminescence; percent of tunicamycin response, DMSO as zero. shares compounds with UPR CHOP act. activation, % at 10 µM. 1,000 compounds, 64% hits. AID 463112, 2010; in the data active = activation above about 33%;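 note: 0% = DMSO wells and 100% = tunicamycin 10 µg/mL wells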
The depositor's hits bear a star; ? = inconclusive; . = no result given.

SMILES	XBP1 UPR activ	A1 inh	UPR CHOP act	CHOP inh	CHOP inh conf	UPR CHOP confirm
O=C(/C=C/Sc1ccc(C(F)(F)F)cn1)c1ccccc1	-1	0	84*	104*	-31	47*
CCOc1cc(C=C(C(=O)OC)C(=O)OC)ccc1OCc1ccc([N+](=O)[O-])cc1	-5	1	220*	99*	-40	242*
Cc1ccc(CNCC(O)(c2ccccc2)c2ccccc2)cc1	1	-1	3	.	.	.
Cc1ccc(C(=O)NNC(=S)NC(=O)c2ccccc2)cc1	3	1	-1	.	.	.
Cc1cc(C)cc(OCC(=O)NNC(=O)C2CCCO2)c1 (configuration not stated)	0	1	2	16	.	.
c1ccc(CNc2nc(-c3ccccn3)nc3ccccc23)cc1	13	0	40*	.	.	15
O=C1NN(c2ccccc2)C(=O)/C1=C/c1ccc(Sc2ccc(Cl)cc2)o1	3	1	61*	98*	78*	43*
Cc1c(C(=O)c2no[n+]([O-])c2C(=O)c2cnn(C)c2C)cnn1C	-7	0	55*	4	.	91*
O=C1CC(c2cccc(Cl)c2)CC(O)=C1C=Nc1cccc(Cl)c1 (configuration not stated)	0	1	52*	99*	72*	3
O=C(N/N=C/c1ccccn1)c1sc2ccccc2c1Cl	11	-1	179*	-38	.	104*
C=CCn1c(=O)c2c(nc3n2CC(C)CN3Cc2ccccc2)n(C)c1=O (configuration not stated)	1	0	1	.	.	.
Cc1nc(C)c(C(=O)OCC(=O)NCCc2ccc(S(N)(=O)=O)cc2)s1	-1	1	-2	.	.	.
O=C1Nc2ccccc2/C1=C/C(=O)c1cccs1	12	0	74*	104*	-47	125*
Cc1nn(C)cc1-c1csc(N)n1	0	0	-1	-18	.	.
O=C(CN1C(=O)C2C3CC(C(Br)C3Br)C2C1=O)OCC(=O)c1cccc([N+](=O)[O-])c1 (configuration not stated)	-2	?	-1	3	.	.
CCOC(=O)C1=C(Cc2ccc(Cl)cc2)C(=O)c2ccccc2C1=O	-1	0	118*	107*	45	37*
Cc1ccc(Cn2ncc(Cl)c(Cl)c2=O)cc1	2	-1	42*	107*	-26	21
CC(=O)N(C1=C(Cl)C(=O)c2ccccc2C1=O)C1CCCCC1	-1	2	53*	102*	113*	-9
CC(C)CCn1c(SCc2ccc(Cl)cc2)nc2c1c(=O)[nH]c(=O)n2C	18	1	1	97*	93*	.
CN(C)C(=O)/C(=C\c1ccc(-c2cccc([N+](=O)[O-])c2)o1)NC(=O)c1ccccc1	-1	1	0	-4	.	.
O=C(CCn1c2c(c3ccccc31)CCCC2)NNC(=O)c1cccc([N+](=O)[O-])c1	-3	0	-2	26	.	.
CN1CC(=O)N2[C@H](c3ccc4c(c3)OCO4)c3[nH]c4ccccc4c3C[C@@H]2C1=O	-6	1	-1	36	.	.
O=C(CCN1C(=O)/C(=C/c2ccc(Cl)cc2)SC1=S)Nc1cccnc1	-1	0	0	.	.	.
OC(CNc1ccccc1)COc1ccc(OCC(O)CNc2ccccc2)cc1 (configuration not stated)	-2	0	4	65	.	.
Cc1cc(Cl)ccc1NC(=O)CN1CCCC1	-5	0	-1	.	.	.
SMILES	XBP1 UPR activ	A1 inh	UPR CHOP act	CHOP inh	CHOP inh conf	UPR CHOP confirm
Cc1ccc(Sc2ccc(/C=C3/C(=O)NN(c4ccccc4)C3=O)o2)cc1	4	0	44*	98*	36	40*
O=C1c2ccccc2C(=O)N1Nc1ccccc1	-2	-1	0	17	.	.
FC(F)(F)c1ccc2c(c1)C1C=CCC1C(c1ccncc1)N2 (configuration not stated)	.	.	.	43	.	.
CC(C)N=c1scc(-c2cccs2)n1/N=C/c1ccc(O)c(O)c1O	37*	0	212*	106*	.	150*
Cc1ccc(NN2C(=O)C=C(c3ccccc3)C2=O)cc1	-10	.	54*	107*	-139	172*
CCOC(=O)/C(=C\c1ccc(Cl)cc1)c1nc2sc(C)c(C)c2c(=O)[nH]1	-2	2	59*	107*	-45	198*
CCCNS(=O)(=O)c1ccc(OCC(=O)Nc2ccc3c(c2)OCCO3)cc1	0	0	-2	-2	.	.
CN1C=C/C(=C\c2cc[n+](C)c3ccccc23)c2ccccc21	.	.	.	13	.	.
c1ccc2c3c(c(CN4CCCC4)cc2c1)COC3	0	1	-1	-11	.	.
COc1cc(/C=C2\C(C)=C(C#N)c3nc(N)c(C#N)c(C)c32)ccc1OCC(=O)O	-2	0	-2	1	.	.
Cc1nc(NC(=O)/C=C/c2ccccc2)n[nH]1	-1	1	44*	97*	49	35*
O=S(=O)(c1ccc(Cl)cc1)c1snnc1-c1ccccc1	12	-1	64*	.	-82	55*
Cn1c(SCC(=O)NCc2ccccc2)nc2ccccc21	1	1	0	28	.	.
CN(CC1COc2ccccc2O1)C(=O)c1ccc(N(C)C)cc1 (configuration not stated)	-2	1	4	25	.	.
N=c1occ(C(=O)c2cc(F)ccc2O)cc1C(=O)NC1CCCCC1	-3	-1	1	42	.	.
Fc1ccc(Sc2nc(-c3ccccc3)nnc2C(F)(F)F)cc1	-3	1	41*	112*	27	20
Cc1ccc(-c2cc(NC(=O)CCl)n(-c3ccccc3)n2)cc1	-1	2	82*	.	-150	99*
CC(C)c1ccc(Nc2nc(Cl)nc(NCCO)n2)cc1	-1	1	1	.	.	.
Cn1c(-c2cccc(OCc3ccccc3)c2)nc2c1c(=O)[nH]c(=O)n2Cc1ccccc1	16	0	76*	106*	79*	144*
Cc1c(C#N)c(NC(=O)CCl)n(Cc2cccs2)c1C	-2	1	87*	53	.	71*
CCN1CCN(Cc2ccc(NC(=O)c3ccc(C)c(NC(=O)c4c[nH]c5cc(C(F)(F)F)ccc5c4=O)c3)cc2C(F)(F)F)CC1	-2	-1	68*	104*	114*	-5
CCCc1nc(-c2cc3ccc(C)cc3[nH]c2=O)no1	3	1	1	-6	.	.
